Source: ChEMBL document CHEMBL2331259, “Design, synthesis, biological evaluation and molecular modeling studies of 1-aryl-6-(3,4,5-trimethoxyphenyl)-3(Z)-hexen-1,5-diynes as a new class of potent antitumor agents” (Eur J Med Chem, 2013)
Activity calls are given as the source filed them. The calls are words filed in the database; no cut-off is given here.

How the values were obtained:
[1] = target: T1, Tubulin alpha (Homo sapiens) (UniProt P0DPH7+P68366+Q71U36+P68363+Q9BQE3+Q6PEY2+A6NHL2+Q9NY65); assay: Binding affinity to Tubulin alpha/beta in human BT-483 cells assessed as microtubule depolymerization at 3.6 uM after 6 hrs by immunofluorescence analysis; assay type: cell-based
SK-HEP1 = assay: Cytotoxicity against human SKHEP1 cells assessed as growth inhibition; assay type: functional, cell-based
[2] = Cytotoxicity against human CE81T cells assessed as growth inhibition; assay type: functional, cell-based
SAS = assay: Cytotoxicity against human SAS cells assessed as growth inhibition; assay type: functional, cell-based
HeLa = assay: Cytotoxicity against human HeLa cells assessed as growth inhibition; assay type: functional, cell-based
PC-3 = assay: Cytotoxicity against human PC3 cells assessed as growth inhibition; assay type: functional, cell-based
[3] = Cytotoxicity against human BT-483 cells assessed as growth inhibition; assay type: functional, cell-based
AGS = assay: Cytotoxicity against human AGS cells assessed as growth inhibition; assay type: functional, cell-based
A549 = assay: Cytotoxicity against human A549 cells assessed as growth inhibition; assay type: functional, cell-based
BT-483 [4] = assay: Antitumor activity against human BT-483 cells xenografted in nude mouse assessed as decrease in tumor growth at 20 mg/kg/day, ip for 2 weeks measured every 3 days by caliper analysis; assay type: functional, organism-based
Method in brief: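 Nude mice (male, 6–8 weeks, 20–25 g, SPF) inoculated s.c. in left flank with 1×10^6 BT483 cells in 50% matrigel. Treatment began at tumor volume ~20 mm³: i.p. daily for 2 weeks versus DMSO vehicle (n = 5 vehicle, n = 6 treated). Caliper measurement every 3 days from first dose; volume = width × length × height. Mean ± SEM.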

[5] = target: T1, Tubulin alpha (Homo sapiens); assay: Binding affinity to Tubulin alpha/beta in human BT-483 cells assessed as microtubule depolymerization at 1 uM after 6 hrs by immunofluorescence analysis; assay type: cell-based
Method in brief: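 BT483 cells held at 4 °C for 4 h to depolymerize microtubules, then incubated at 37 °C for 6 h in medium with DMSO or 1 μM compound. Cells fixed, immunostained with anti-tubulin antibody to view microtubule distribution; nuclei counterstained with DAPI.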

BT-483 [6] = assay: Induction of DNA damage in human BT-483 cells assessed as gamma H2AX phosphorylation at Ser139 at 1 to 10 uM after 24 hrs by Western blot analysis; assay type: functional, cell-based
Method in brief: (§1)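 BT483 cells treated 24 h with vehicle (1% DMSO) or compound at various concentrations, PBS-washed and lysed. 50 μg protein run on 15% SDS-PAGE, transferred to PVDF, blocked overnight at 4 °C in 5% nonfat milk. Probed 2 h at room temperature with monoclonal anti-Caspase-3, anti-PARP, anti-phospho-γ-H2AX or anti-β-actin, then secondary IgG (1:5000). ECL detection. Irinotecan served as positive control.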

BT-483 [7] = assay: Induction of apoptosis in human BT-483 cells assessed as PARP cleavage at 1 uM after 24 hrs by Western blot analysis; assay type: functional, cell-based; method in brief: as §1
BT-483 [8] = assay: Induction of apoptosis in human BT-483 cells assessed as increase in caspase 3 activity at 1 uM after 24 hrs by Western blot analysis; assay type: functional, cell-based; method in brief: as §1
[9] = Cell cycle arrest in human BT-483 cells assessed as accumulation of cells at subG1 phase at 0.2 uM after 24 hrs by flow cytometric analysis; assay type: functional, cell-based
Method in brief: (§2)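 BT-483 cells exposed to DMSO or 0.2 μM compound for 12 and 24 h, harvested, PBS-rinsed, fixed in 80% ethanol and stored at -20 °C. DNA-fluorescence flow cytometry used for cell cycle distribution, including G2/M and sub-G1 fractions.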

[10] = Cell cycle arrest in human BT-483 cells assessed as accumulation of cells at G2/M phase at 0.2 uM after 12 hrs by flow cytometric analysis; assay type: functional, cell-based; method in brief: as §2
BT-483 [11] = assay: Induction of DNA damage in human BT-483 cells assessed as gamma H2AX phosphorylation at Ser139 at 1 uM after 24 hrs by Western blot analysis; assay type: functional, cell-based; method in brief: as §1

| SMILES | Activity [1] | IC50 (SK-HEP1) [µM] | IC50 [2] [µM] | IC50 (SAS) [µM] | IC50 (HeLa) [µM] | IC50 (PC-3) [µM] | IC50 [3] [µM] | IC50 (AGS) [µM] | IC50 (A549) [µM] | Activity (BT-483 [4]) | Activity [5] | Activity (BT-483 [6]) | Activity (BT-483 [7]) | Activity (BT-483 [8]) | Activity [9] | Activity [10] | Activity (BT-483 [11]) |
| --- | --- | --- | --- | --- | --- | --- | --- | --- | --- | --- | --- | --- | --- | --- | --- | --- | --- |
| Nc1ccccc1C#C/C=C\C#Cc1ccccc1C(F)(F)F | Active | 6.68 | 2.91 | 5.83 | 5.49 | 8.26 | 8.56 | 8.24 | 6.57 |  |  |  |  |  |  |  |  |
| COc1ccccc1C#C/C=C\C#Cc1cc(OC)c(OC)c(OC)c1 |  | 0.34 | 6.95 | 9.88 | 0.57 | 0.62 | 1.23 | 0.78 | 0.52 |  |  |  |  |  |  |  |  |
| COc1cc(C#C/C=C\C#Cc2ccccn2)cc(OC)c1OC |  | 0.43 | 6.87 | 1.16 | 0.39 | 0.51 | 0.86 | 0.13 | 3.99 | Active | Active | Active | Active | Active | Active | Active |  |
| COc1ccc(C#C/C=C\C#Cc2cc(OC)c(OC)c(OC)c2)c(N)c1 |  | 5.23 | 30 | 12.3 | 5 | 11.7 | 9.56 | 5.75 | 6.42 |  |  |  |  |  |  |  |  |
| COc1cc(C#C/C=C\C#Cc2ccccc2N)cc(OC)c1OC |  | 0.2 | 8.98 | 4.53 | 0.64 | 0.73 | 1.98 | 0.98 | 0.57 |  |  |  |  |  |  |  |  |
| COc1cc(C#C/C=C\C#Cc2ccccc2[N+](=O)[O-])cc(OC)c1OC |  | 1.34 | 6.91 | 1.37 | 1.89 | 4.56 | 4.24 | 4.66 | 5.71 |  |  |  |  |  |  |  |  |
| COc1cc(C#C/C=C\C#Cc2ccccc2C#N)cc(OC)c1OC |  | 1.2 | 6.39 | 10.6 | 1.07 | 8.68 | 10.5 | 4.56 | 0.79 |  |  |  |  |  |  |  |  |
| CCc1c2c(nc3ccc(OC(=O)N4CCC(N5CCCCC5)CC4)cc13)-c1cc3c(c(=O)n1C2)COC(=O)[C@]3(O)CC |  |  |  |  |  |  |  |  |  |  |  |  |  |  |  |  | Active |
| COc1cc(C#C/C=C\C#Cc2cc(C(F)(F)F)ccc2N)cc(OC)c1OC |  | 28.3 | 21 | 15.8 | 24.8 |  | 21.2 |  | 12.4 |  |  |  |  |  |  |  |  |
| COc1cc(C#C/C=C\C#Cc2ccccc2SC)cc(OC)c1OC |  | 13.3 | 13.9 | 12.8 | 15.9 | 17.4 | 15.2 | 9.53 | 11.7 |  |  |  |  |  |  |  |  |
| COc1ccc(C#C/C=C\C#Cc2cc(OC)c(OC)c(OC)c2)c(OC)c1 |  | 14.4 | 17.4 |  | 12.8 | 22.9 |  |  |  |  |  |  |  |  |  |  |  |
| COc1cc2c(c(OC)c1OC)-c1ccc(OC)c(=O)cc1[C@@H](NC(C)=O)CC2 [COLCHICINE] |  | 0.78 | 1.78 | 3.5 | 0.66 | 0.06 | 1.45 | 0.05 | 0.07 |  |  |  |  |  |  |  |  |
| COc1ccc(C#C/C=C\C#Cc2cc(OC)c(OC)c(OC)c2)c([N+](=O)[O-])c1 |  | 4.28 | 6.32 | 0.65 | 2.26 | 3.79 | 4.53 | 2.78 | 5.95 |  |  |  |  |  |  |  |  |
